Measurements published in ChEMBL document CHEMBL3588757, “Structure-based design, synthesis and biological testing of piperazine-linked bis-epipodophyllotoxin etoposide analogs” (Bioorg Med Chem, 2015).

Legend:
Type in all cases: functional
A549 [1] = test: Cytotoxicity against human A549/ATCC cells assessed as cell growth at 0.05 uM by SRB assay; conditions: read-out: Activity
OVCAR-8 [2] = test: Cytotoxicity against human OVCAR8 cells assessed as cell growth at 0.005 uM by SRB assay; conditions: read-out: Activity
SK-OV-3 = test: Cytotoxicity against human SKOV3 cells assessed as cell growth at 0.05 uM by SRB assay; conditions: read-out: Activity
SK-MEL-5 [3] = test: Cytotoxicity against human SK-MEL-5 cells assessed as cell growth at 0.05 uM by SRB assay; conditions: read-out: Activity
OVCAR-8 [4] = test: Cytotoxicity against human OVCAR8 cells assessed as cell growth at 5 uM by SRB assay; conditions: read-out: Activity
LOX IMVI [5] = test: Cytotoxicity against human LOXIMVI cells assessed as cell growth at 0.5 uM by SRB assay; conditions: read-out: Activity
A549 [6] = test: Cytotoxicity against human A549/ATCC cells assessed as cell growth at 0.005 uM by SRB assay; conditions: read-out: Activity
MDA-MB-231 = test: Cytotoxicity against human MDA-MB-231/ATCC cells assessed as cell growth at 0.005 uM by SRB assay; conditions: read-out: Activity
DU-145 = test: Cytotoxicity against human DU145 cells assessed as cell growth at 50 uM by SRB assay; conditions: read-out: Activity
In short: (§1)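 Measured in the NCI-60 human tumour cell line panel using five-dose testing. Growth was recorded at each dose for each cell line, and a GI50 was derived for each line.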

M14 = test: Cytotoxicity against human M14 cells assessed as cell growth at 0.05 uM by SRB assay; conditions: read-out: Activity
TK-10 [7] = test: Cytotoxicity against human TK10 cells by SRB assay
In short: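 NCI-60 panel screen; 5-dose testing giving GI50 per cell line, plus a single 10 µM one-dose test. Method details not given beyond the NCI screen.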

CAKI-1 = test: Cytotoxicity against human Caki1 cells assessed as cell growth at 0.05 uM by SRB assay; conditions: read-out: Activity
KM12 [8] = test: Cytotoxicity against human KM12 cells assessed as cell growth at 0.05 uM by SRB assay; conditions: read-out: Activity
HOP-92 = test: Cytotoxicity against human HOP92 cells assessed as cell growth at 50 uM by SRB assay; conditions: read-out: Activity; in short: as §1
MCF7 = test: Cytotoxicity against human MCF7 cells assessed as cell growth at 0.05 uM by SRB assay; conditions: read-out: Activity
SF-539 = test: Cytotoxicity against human SF539 cells assessed as cell growth at 0.005 uM by SRB assay; conditions: read-out: Activity
SK-MEL-5 [9] = test: Cytotoxicity against human SK-MEL-5 cells assessed as cell growth at 50 uM by SRB assay; conditions: read-out: Activity
HCC 2998 = test: Cytotoxicity against human HCC2998 cells assessed as cell growth at 0.5 uM by SRB assay; conditions: read-out: Activity; in short: as §1
HOP-62 [10] = test: Cytotoxicity against human HOP62 cells by SRB assay; in short: as §1
TK-10 [11] = test: Cytotoxicity against human TK10 cells assessed as cell growth at 5 uM by SRB assay; conditions: read-out: Activity
SNB-19 = test: Cytotoxicity against human SNB19 cells assessed as cell growth at 0.05 uM by SRB assay; conditions: read-out: Activity
KM12 [12] = test: Cytotoxicity against human KM12 cells assessed as cell growth at 5 uM by SRB assay; conditions: read-out: Activity
LOX IMVI [13] = test: Cytotoxicity against human LOXIMVI cells assessed as cell growth at 0.005 uM by SRB assay; conditions: read-out: Activity
SNB-75 = test: Cytotoxicity against human SNB75 cells assessed as cell growth at 0.05 uM by SRB assay; conditions: read-out: Activity
SF-295 = test: Cytotoxicity against human SF295 cells assessed as cell growth at 0.5 uM by SRB assay; conditions: read-out: Activity
HOP-62 [14] = test: Cytotoxicity against human HOP62 cells assessed as cell growth at 50 uM by SRB assay; conditions: read-out: Activity; in short: as §1
IGROV-1 = test: Cytotoxicity against human IGROV1 cells assessed as cell growth at 0.5 uM by SRB assay; conditions: read-out: Activity; in short: as §1
[15] = read-out: LC50 (the source's name)
[16] = read-out: pLC50 (the source's name) (converted)

COc1cc([C@@H]2c3cc4c(cc3[C@@H](NC(=O)CN3CCN(CCCCCCN5CCN(CC(=O)N[C@@H]6c7cc8c(cc7[C@@H](c7cc(OC)c(O)c(OC)c7)[C@H]7C(=O)OC[C@@H]76)OCO8)CC5)CC3)[C@H]3COC(=O)[C@H]23)OCO4)cc(OC)c1O
growth at 0.05 µM (A549 [1]): 89%
growth at 0.005 µM (OVCAR-8 [2]): 110%
growth at 0.05 µM (SK-OV-3): 107%
growth at 0.05 µM (SK-MEL-5 [3]): 93%
growth at 5 µM (OVCAR-8 [4]): 92%
growth at 0.5 µM (LOX IMVI [5]): 61%
growth at 0.005 µM (A549 [6]): 99%
growth at 0.005 µM (MDA-MB-231): 103%
growth at 50 µM (DU-145): 7%
growth at 0.05 µM (M14): 94%
GI50 (TK-10 [7]; read-out: GI50): > 50 µM
CC50 (TK-10 [7]; [15]): > 50 µM
TGI (TK-10 [7]; read-out: TGI): > 50 µM
GI50 (TK-10 [7]; read-out: pGI50 (converted)): > 50.1 µM
CC50 (TK-10 [7]; [16]): > 50.1 µM
TGI (TK-10 [7]; read-out: pTGI (converted)): > 50.1 µM
growth at 0.05 µM (CAKI-1): 93%
growth at 0.05 µM (KM12 [8]): 103%
growth at 50 µM (HOP-92): 14%
growth at 0.05 µM (MCF7): 77%
growth at 0.005 µM (SF-539): 94%
growth at 50 µM (SK-MEL-5 [9]): 9%
growth at 0.5 µM (HCC 2998): 82%
GI50 (HOP-62 [10]; read-out: GI50): 3.6 µM
CC50 (HOP-62 [10]; [15]): > 50 µM
TGI (HOP-62 [10]; read-out: TGI): 22.8 µM
GI50 (HOP-62 [10]; read-out: pGI50 (converted)): 3.63 µM
CC50 (HOP-62 [10]; [16]): > 50.1 µM
TGI (HOP-62 [10]; read-out: pTGI (converted)): 22.9 µM
growth at 5 µM (TK-10 [11]): 85%
growth at 0.05 µM (SNB-19): 95%
growth at 5 µM (KM12 [12]): 46%
growth at 0.005 µM (LOX IMVI [13]): 98%
growth at 0.05 µM (SNB-75): 77%
growth at 0.5 µM (SF-295): 94%
growth at 50 µM (HOP-62 [14]): -22%
growth at 0.5 µM (IGROV-1): 89%
